From ChEMBL document CHEMBL4765302, “Design, synthesis and biological evaluation of novel histone deacetylase1/2 (HDAC1/2) and cyclin-dependent Kinase2 (CDK2) dual inhibitors against malignant cancer” (Eur J Med Chem, 2020)
Active and inactive are the calls of the source. No cut-off for these calls is given here.

Key:
A-375 [1] = experiment: Induction of apoptosis in human A-375 cells assessed as viable cells at 2 uM incubated for 48 hrs by annexin V-FITC and PI staining based flow cytometry (reference value: 96.3 %); type: functional; settings: read-out: Activity
HepG2 = experiment: Antiproliferative activity against human HepG2 cells assessed as reduction in cell growth at 8 uM incubated for 72 hrs by CCK-8 assay relative to control; type: functional
HCT-116 [2] = experiment: Induction of apoptosis in human HCT-116 cells assessed as late apoptotic cells at 1 uM incubated for 48 hrs by annexin V-FITC and PI staining based flow cytometry (reference value: 1.88 %); type: functional
HCT-116 [3] = experiment: Induction of apoptosis in human HCT-116 cells assessed as necrotic cells at 2 uM incubated for 48 hrs by annexin V-FITC and PI staining based flow cytometry (reference value: 0.124 %); type: functional
[4] = MRT (0 to t) in ICR mouse at 20 mg/kg, ip measured upto 24 hrs by LC-MS/MS analysis; settings: in vivo
HCT-116 [5] = experiment: Induction of apoptosis in human HCT-116 cells assessed as viable cells at 2 uM incubated for 48 hrs by annexin V-FITC and PI staining based flow cytometry (reference value: 93.9 %); type: functional; settings: read-out: Activity
NCI-H460 [6] = experiment: Induction of apoptosis in human NCI-H460 cells assessed as viable cells at 1 uM incubated for 48 hrs by annexin V-FITC and PI staining based flow cytometry (reference value: 90.4 %); type: functional; settings: read-out: Activity
HCT-116 [7] = experiment: Antitumor activity against human HCT-116 cells xenografted in Balb/c mouse assessed as tumor growth inhibition at 50 mg/kg, ip administered for 21 days and measured on day 21 relative to control; type: functional; settings: HCT-116, ip, 504 h, time 21 day, read-out: GI
How it was run: (§1)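 HCT116 xenografts in BALB/c nude mice. Dosing started when tumours reached 100–300 mm³: intraperitoneal injection once daily for 21 days at 25, 50 or 100 mg/kg, versus blank. Body weight monitored. Tumour growth inhibition computed against blank.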

[8] = Cmax in ICR mouse at 20 mg/kg, ip measured upto 24 hrs by LC-MS/MS analysis; settings: in vivo
HCT-116 [9] = experiment: Antiproliferative activity against human HCT-116 cells assessed as reduction in cell growth at 8 uM incubated for 72 hrs by CCK-8 assay relative to control; type: functional
A-375 [10] = experiment: Induction of apoptosis in human A-375 cells assessed as late apoptotic cells at 1 uM incubated for 48 hrs by annexin V-FITC and PI staining based flow cytometry (reference value: 2.24 %); type: functional
HCT-116 [11] = experiment: Induction of cell cycle arrest in human HCT-116 cells assessed as reduction in G0/G1 phase at 0.5 to 2 uM incubated for 24 hrs by PI staining based flow cytometry; type: functional; settings: dose 0.5-2 µM
How it was run: (§2)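 Treatment at 2, 1 and 0.5 μM for 24 h, alongside CS055 and roscovitine, against a DMSO (0.1 %) blank. Cells then stained with propidium iodide and analyzed by flow cytometry.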

[12] = Clearance in ICR mouse at 4 mg/kg, iv measured upto 24 hrs by LC-MS/MS analysis; type: ADME, organism-based; settings: in vivo
How it was run: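 Male ICR mice (N=9). Single dose, either 4 mg/kg intravenous or 20 mg/kg intraperitoneal. Parameters derived: T1/2, Tmax, Cmax, AUC0-t, MRT0-t and CL, with F for the intraperitoneal arm.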

HCT-116 [13] = experiment: Antitumor activity against human HCT-116 cells xenografted in Balb/c mouse assessed as tumor growth inhibition at 25 mg/kg, ip administered for 21 days and measured on day 21 relative to control; type: functional; settings: HCT-116, ip, 504 h, time 21 day, read-out: GI; how it was run: as §1
[14] = Tmax in ICR mouse at 20 mg/kg, ip measured upto 24 hrs by LC-MS/MS analysis; settings: in vivo
NCI-H460 [15] = experiment: Antiproliferative activity against human H460 cells assessed as reduction in cell growth at 2 uM incubated for 72 hrs by CCK-8 assay relative to control; type: functional
HCT-116 [16] = experiment: Antitumor activity against human HCT-116 cells xenografted in Balb/c mouse assessed as tumor growth inhibition at 100 mg/kg, ip administered for 21 days and measured on day 21 relative to control; type: functional; settings: HCT-116, ip, 504 h, time 21 day, read-out: GI; how it was run: as §1
A-375 [17] = experiment: Induction of apoptosis in human A-375 cells assessed as late apoptotic cells at 2 uM incubated for 48 hrs by annexin V-FITC and PI staining based flow cytometry (reference value: 2.24 %); type: functional
HeLa [18] = experiment: Induction of apoptosis in human HeLa cells assessed as necrotic cells at 0.5 uM incubated for 48 hrs by annexin V-FITC and PI staining based flow cytometry (reference value: 0.124 %); type: functional
HeLa [19] = experiment: Induction of cell cycle arrest in human HeLa cells assessed as reduction in G0/G1 phase at 0.5 to 2 uM incubated for 24 hrs by PI staining based flow cytometry; type: functional; settings: dose 0.5-2 µM; how it was run: as §2
NCI-H460 [20] = experiment: Induction of apoptosis in human NCI-H460 cells assessed as viable cells at 2 uM incubated for 48 hrs by annexin V-FITC and PI staining based flow cytometry (reference value: 90.4 %); type: functional; settings: read-out: Activity
A-375 [21] = experiment: Inhibition of HDAC in human A-375 cells assessed as increase the acetylation of histone H3 at 1 uM incubated for 12 hrs by DAPI and immunofluorescence staining based confocal microscopic analysis; type: cell-based
HCT-116 [22] = experiment: Induction of apoptosis in human HCT-116 cells assessed as necrotic cells at 0.5 uM incubated for 48 hrs by annexin V-FITC and PI staining based flow cytometry (reference value: 0.124 %); type: functional
A-375 [23] = experiment: Induction of cell cycle arrest in human A-375 cells assessed as G2/M phase at 0.5 uM incubated for 24 hrs by PI staining based flow cytometry (reference value: 13.7 %); type: functional; how it was run: as §2
[24] = Half life in ICR mouse at 20 mg/kg, ip measured upto 24 hrs by LC-MS/MS analysis; settings: in vivo
NCI-H460 [25] = experiment: Induction of apoptosis in human NCI-H460 cells assessed as necrotic cells at 2 uM incubated for 48 hrs by annexin V-FITC and PI staining based flow cytometry (reference value: 0.632 %); type: functional
A-375 [26] = experiment: Antiproliferative activity against human A-375 cells assessed as reduction in cell growth incubated for 72 hrs by CCK-8 assay; type: functional, cell-based; settings: A-375, 72 h
How it was run: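 IC50 by CCK-8 assay across five solid-tumour lines (HCT116, HepG2, H460, HeLa, A375). Run only for compounds chosen after the single-concentration screen, with CS055 and roscovitine as references.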

NCI-H460 [27] = experiment: Induction of apoptosis in human NCI-H460 cells assessed as necrotic cells at 1 uM incubated for 48 hrs by annexin V-FITC and PI staining based flow cytometry (reference value: 0.632 %); type: functional
Histone deacetylase 2 = Histone deacetylase 2 (Homo sapiens, UniProt Q92769); experiment: Inhibition of recombinant human HDAC2 using FLUOR-DE-LYS-Green as substrate incubated for 10 mins followed by substrate addition and measured after 30 mins by fluorescence based assay
How it was run: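 IC50 values reported as means of at least two separate determinations, expressed as mean ±SD.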

[28] = target: Cyclin-dependent kinase 2 (Homo sapiens) (UniProt P24941); experiment: Inhibition of CDK2 in human A-375 cells at 1 uM incubated for 12 hrs by DAPI and immunofluorescence staining based confocal microscopic analysis; type: cell-based

Histone deacetylase 2, sequence (Q92769 whole entry): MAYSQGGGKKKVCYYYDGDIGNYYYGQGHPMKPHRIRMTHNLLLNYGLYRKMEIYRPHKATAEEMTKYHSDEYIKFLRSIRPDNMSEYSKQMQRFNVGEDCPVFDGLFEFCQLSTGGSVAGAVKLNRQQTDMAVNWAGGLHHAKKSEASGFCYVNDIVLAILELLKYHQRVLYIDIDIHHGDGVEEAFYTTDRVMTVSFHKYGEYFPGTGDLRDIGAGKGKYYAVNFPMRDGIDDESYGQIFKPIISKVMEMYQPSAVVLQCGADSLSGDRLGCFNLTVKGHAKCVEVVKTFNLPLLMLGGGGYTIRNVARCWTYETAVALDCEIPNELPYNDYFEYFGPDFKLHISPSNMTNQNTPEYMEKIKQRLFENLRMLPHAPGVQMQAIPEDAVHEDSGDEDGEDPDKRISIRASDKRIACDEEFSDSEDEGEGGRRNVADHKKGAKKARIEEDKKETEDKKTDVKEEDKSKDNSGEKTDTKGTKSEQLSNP

Molecule `Cc1ccc(Nc2nc(Cl)nc3c2ncn3Cc2ccc(C(=O)Nc3ccccc3N)cc2)cc1` has a viability at 2 µM (A-375 [1]) of 7.6%, an inhibition at 8 µM (HepG2) of 82% and an Activity (HCT-116 [2]) of 14%. The Activity (HCT-116 [3]) was 0.639%, the MRT last at 24 h [4] was 4.54 h and the viability at 2 µM (HCT-116 [5]) was 9.72%. It also gave a viability at 1 µM (NCI-H460 [6]) of 63.1%, an inhibition in vivo at 50 mg/kg (HCT-116 [7]) of 40% and a Cmax [8] of 1360 ng/mL. For the same molecule, the inhibition at 8 µM (HCT-116 [9]) was 81.5%, the Activity (A-375 [10]) was 83.4% and the Activity (HCT-116 [11]) was “Active”. For the same molecule, the clearance [12] was 23.3 mL/min/kg, the inhibition in vivo at 25 mg/kg (HCT-116 [13]) was 28% and the Tmax [14] was 2 h. It also gave an inhibition at 2 µM (NCI-H460 [15]) of 67.3%, an inhibition in vivo at 100 mg/kg (HCT-116 [16]) of 44% and an Activity (A-375 [17]) of 84.8%. The Activity (HeLa [18]) was 0.31%, the Activity (HeLa [19]) was “Active” and the viability at 2 µM (NCI-H460 [20]) was 31.9%. The inhibition (A-375 [21]) was “Active”, the Activity (HCT-116 [22]) was 1.37% and the Activity (A-375 [23]) was 57.03%. For the same molecule, the half-life [24] was 2.84 h, the Activity (NCI-H460 [25]) was 9.03% and the IC50 (A-375 [26]) was 0.47 µM. The Activity (NCI-H460 [27]) was 0.871%, the IC50 (Histone deacetylase 2) was 0.0231 µM and the inhibition [28] was “Active”.
